Like-named read-outs stand apart in the source and are kept apart here. Blank lines part the entries; values can stand above or below the compound they belong to.
How the values were obtained:
MDA-MB-231 cells [1] = assay: Cellular uptake of dyes, blocking experiment; format: cell-based, Human; conditions: for effect of BSP on cellular uptake in SFM: 250 μM BSP; for effect of BSA added to SFM on cellular uptake: BSA only in the media, FACS; for effect of serum on cellular uptake: media with 10% FBS versus serum free media
How it was run: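 MDA-MB-231 cells (50,000) seeded in serum medium overnight, then starved 4 h in serum-free medium. Groups: no serum (reference), 10% FBS, and 250 μM BSP preblock for 5 min with or without serum. Test compound added for 30 min, then washed. Read by confocal (670 nm excitation) or by FACS after enzyme-free detachment (633 nm excitation, 750/45 emission). Separate arms used DMOG 24 h beforehand for hypoxia, or BSA alone in medium.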

HSA [2] = biological target: T1, HSA (Homo sapiens, UniProt P02768); assay: UV-vis/fluorescence spectroscopy of dye interaction with albumin; format: binding; conditions: for formation of noncovalent adduct with albumin: UV absorbance maximum shift on mixing with HSA or serum
HSA [3] = biological target: T1, HSA; conditions: absorption maxima red-shifted in presence of albumin; cited from earlier work
MDA-MB-231 cells [4] = assay: BSA-FITC and dye colocalization by confocal microscopy; format: cell-based, Human
How it was run: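 50,000 MDA-MB-231 cells (grown in DMEM/10% FBS, 37 °C, 5% CO₂) incubated with test dye (10 μM) and equimolar BSA-FITC, either mixed just before use, preincubated 24 h, or added with BSA-FITC whose Cys34 was blocked by 24 h 6-maleimidohexanoic acid pretreatment. Cells then washed twice with PBS and imaged confocally (NIR: 670 nm excitation, 716−789 nm; FITC: 490 nm excitation, 500−589 nm). Pearson coefficient computed.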

OATP1B3 [5] = conditions: PC-3 prostate cancer xenograft; cited from earlier work
[6] = test system: subcutaneous triple negative breast tumors (E0771); format: in vivo, C57Bl/6 mice; conditions: 25 nmol iv
How it was run: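 Female C57Bl/6 mice, 6 wk old (20−30 g), inoculated subcutaneously in left flank with 5 × 10⁶ E0771 cells in PBS. 25 nmol test compound in 10% BSA given iv; NIR imaging (760 nm excitation, 4 mW/cm²) at 0.5, 1, 2, 4, 24 and 48 h. TBR = tumor fluorescence over nearby healthy tissue; at least 3 animals per time point; mean ± s.d.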

HepG2 cells = assay: Cellular uptake of dyes into HepG2 liver cancer cells; format: cell-based; conditions: compared with MDA-MB-231 data
How it was run: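 HepG2 cells kept in DMEM with 10% FBS at 37 °C and 5% CO₂, passaged at 70% confluency. Live-cell dye uptake imaged by confocal microscopy with a 20×/0.75 water objective; NIR excitation at 670 nm, detection at 716−789 nm.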

[7] = Pharmacokinetics, clearance and urinary excretion; format: in vivo, CD-1 mice; conditions: 25 nmol iv
How it was run: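 Healthy CD-1 mice (25 g) dosed iv with 25 nmol test compound in saline with 10% BSA. Blood taken at 0, 10, 30, 60, 120, 180, 240 and 300 min, spun 3000 rpm for 20 min; plasma fluorescence read by NIR imaging. For excretion, male mice had the penis ligated before dosing and were killed at 4 h; urine fluorescence read by spectrophotometer.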

[8] = Biodistribution in resected tumors and organs at 48 h post-injection; format: in vivo, C57Bl/6 mice; conditions: 25 nmol iv, tumors and organs resected 48 h post-injection
How it was run: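 Tumor-bearing C57Bl/6 mice (subcutaneous E0771) anesthetized with ketamine (100 mg/kg) and xylazine (10 mg/kg), abdomen opened by midline incision; 25 nmol test compound in 10% BSA given iv. Imaged at 48 h with intraoperative NIR system (760 nm excitation, 4 mW/cm²; 800 nm emission). ROI signal/background ratio over organs or tumor; at least 3 animals; one-way ANOVA with Tukey test; mean ± s.d.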

OATP1B3 [9] = conditions: ARCePE prostate cancer xenograft; cited from earlier work
albumin = conditions: cited from earlier work

T1 sequence (P02768 25-609): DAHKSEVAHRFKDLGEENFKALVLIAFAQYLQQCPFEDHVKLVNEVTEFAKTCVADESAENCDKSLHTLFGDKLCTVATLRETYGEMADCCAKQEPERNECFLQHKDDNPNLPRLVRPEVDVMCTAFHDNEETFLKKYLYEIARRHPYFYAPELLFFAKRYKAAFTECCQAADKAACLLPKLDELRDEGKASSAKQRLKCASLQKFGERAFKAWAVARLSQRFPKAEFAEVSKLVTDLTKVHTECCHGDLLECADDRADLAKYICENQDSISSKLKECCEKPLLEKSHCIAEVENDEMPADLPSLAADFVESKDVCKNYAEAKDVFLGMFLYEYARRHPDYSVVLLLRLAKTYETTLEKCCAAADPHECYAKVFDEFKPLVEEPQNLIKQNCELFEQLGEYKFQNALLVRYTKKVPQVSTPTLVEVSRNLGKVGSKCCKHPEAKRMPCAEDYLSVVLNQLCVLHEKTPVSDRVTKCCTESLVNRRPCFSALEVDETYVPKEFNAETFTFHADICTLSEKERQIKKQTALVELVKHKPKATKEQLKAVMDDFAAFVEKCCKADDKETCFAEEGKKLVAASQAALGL

Structure (SMILES): CCCN1C(=CC=C2CCCC(C=CC3=[N+](CCC)c4ccccc4C3(C)C)=C2Cl)C(C)(C)c2ccccc21.[I-] [4-Cl]
formation of noncovalent adduct with albumin (HSA [3]): implying noncovalent complexation

Structure (SMILES): CC1(C)C(=CC=C2CCCC(C=CC3=[N+](CCCCS(=O)(=O)[O-])c4ccccc4C3(C)C)=C2Cl)N(CCCCS(=O)(=O)[O-])c2ccccc21.[Na+] [2-Cl]
effect of BSP on cellular uptake in SFM (MDA-MB-231 cells [1]; serum free media): suppressed | effect of BSA added to SFM on cellular uptake (MDA-MB-231 cells [1]): suppressed | effect of serum on cellular uptake (MDA-MB-231 cells [1]): suppressed | formation of noncovalent adduct with albumin (HSA [2]): appear to form noncovalent adducts

Structure (SMILES): O=C1OC(c2ccc(O)c(S(=O)(=O)O)c2)(c2ccc(O)c(S(=O)(=O)O)c2)c2c(Br)c(Br)c(Br)c(Br)c21 [BSP, Bromosulfophthalein]
fraction bound to albumin (albumin; after iv injection): more than 99% | unbound BSP (albumin; equimolar concentrations of BSP and albumin): less than 0.1%

More lines, main results first:

formation of noncovalent adduct with albumin (HSA [2]): appear to form noncovalent adducts
Structure (SMILES): CC1(C)C(/C=C/C=C/C=C/C=C2\N(CCCCS(=O)(=O)[O-])c3ccc4ccccc4c3C2(C)C)=[N+](CCCCS(=O)(=O)[O-])c2ccc3ccccc3c21.[Na+] [ICG]
effect of BSP on cellular uptake in SFM (MDA-MB-231 cells [1]; serum free media): suppressed | effect of BSA added to SFM on cellular uptake (MDA-MB-231 cells [1]): suppressed | effect of serum on cellular uptake (MDA-MB-231 cells [1]): suppressed

urinary excretion ([7]; CD-1 mice): Insignificant urinary excretion | blood plasma (fluorescence) elimination half-life ([7]; healthy CD-1 mice, plasma fluorescence up to 5 h): 3.253 h | persistence in body at 48 h (biodistribution) [8]: persisted | formation of noncovalent adduct with albumin (HSA [2]): form a non-covalent adduct with albumin | displacement of dye from albumin by BSP (HSA [2]; up to 50 equiv BSP, either order of addition): not displaced from albumin by BSP
Structure (SMILES): CC1(C)C(/C=C/C2=C(Cl)C(=C/C=C3\N(CCCCCC(=O)O)c4ccccc4C3(C)C)/CCC2)=[N+](CCCCCC(=O)O)c2ccccc21 [1-Cl]
Pearson coefficient of colocalization (MDA-MB-231 cells [4]; 1-Cl preincubated with Cys34-blocked BSA-FITC): 0.56 | Pearson coefficient of colocalization with BSA-FITC (MDA-MB-231 cells [4]; dye 10 μM and ~1 equiv BSA-FITC, noncovalent adduct): 0.65 | reduction of tumor uptake on OATP1B3 knockdown (OATP1B3 [5]): approximately 40% | time post-injection at which high contrast was observed [6]: 48 h | maximum TBR ([6]; 48 h post-injection): 3.5 | tumor accumulation and persistence ([6]; up to 48 h): high tumor accumulation and prolonged retention | uptake into HepG2 cells, trend (HepG2 cells): followed the same trends | effect of BSA added to SFM on cellular uptake (MDA-MB-231 cells [1]): almost identical to those in serum | effect of serum on cellular uptake (MDA-MB-231 cells [1]): suppressed | decrease of uptake by BSP (MDA-MB-231 cells [1]; serum free media, 250 μM BSP preblock, dye 20 μM, FACS quantitation): 40−50% | reduction of tumor uptake on OATP1B3 knockdown (OATP1B3 [9]): ~ 25%
